Reference: publication PMC4358770 (Journal of medicinal chemistry, 2010)
pEC50: −log10 of the molar value. Like-named read-outs stand apart in the source and are kept apart here.

Assays:
rabbit IOP [1] = conditions: topically applied to New Zealand white rabbits; cited from earlier work
[2] = pKa and ionization of the terminal phosphate/phosphonate; format: physicochemical; conditions: pH 7.4, terminal phosphate/phosphonate
rabbit IOP [3] = test: IOP measurements in normotensive rabbits; format: in vivo, New Zealand white rabbits
How it was run: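 Male New Zealand white rabbits (2.5 ± 0.5 kg) on a 12 h/12 h light/dark cycle. Test compound was applied unilaterally to the cornea at 100 μM in 10 μL, with 0.9% saline vehicle in the contralateral eye. Design was blinded, with two baseline readings by rebound tonometer and follow-up to 8 h. Dose–response used 1 nM–100 μM, taking the maximal response per dose. […] Mean-time effect was the time from 50% maximal IOP decrease to 50% recovery. Mean ± SEM of 8–10 experiments.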

[4] = cited from earlier work
P2Y1R = conditions: read-out: EC50 at P2Y1R; cited from earlier work
[5] = pH 1.4, 37 °C; cited from earlier work
[6] = biological target: calf intestine alkaline phosphatase (Bos taurus, UniProt P19111); test: Hydrolysis by alkaline phosphatase; conditions: for degradation by alkaline phosphatase after 3 h: 0.2 mg analogue/77.5 μL, 12.5 units of AP, 37 °C; for resistance to hydrolysis by alkaline phosphatase: over 30 min at 37 °C
[7] = Stability in human blood serum at 37 °C; format: in vitro ADME
[8] = Chemical stability at pH 1.4 and 37 °C, monitored by HPLC; format: physicochemical; conditions: for t1/2 of hydrolysis at pH 1.4: pH 1.4, 37 °C, KCl/HCl buffer
turkey P2Y1 receptor = turkey P2Y1 receptor (Meleagris gallopavo, UniProt P49652); format: cell-based; conditions: replacement of nonbridging oxygen with BH3
[9] = human blood serum/RPMI-1640, 37 °C

Chain of calf intestine alkaline phosphatase (P19111 20-533): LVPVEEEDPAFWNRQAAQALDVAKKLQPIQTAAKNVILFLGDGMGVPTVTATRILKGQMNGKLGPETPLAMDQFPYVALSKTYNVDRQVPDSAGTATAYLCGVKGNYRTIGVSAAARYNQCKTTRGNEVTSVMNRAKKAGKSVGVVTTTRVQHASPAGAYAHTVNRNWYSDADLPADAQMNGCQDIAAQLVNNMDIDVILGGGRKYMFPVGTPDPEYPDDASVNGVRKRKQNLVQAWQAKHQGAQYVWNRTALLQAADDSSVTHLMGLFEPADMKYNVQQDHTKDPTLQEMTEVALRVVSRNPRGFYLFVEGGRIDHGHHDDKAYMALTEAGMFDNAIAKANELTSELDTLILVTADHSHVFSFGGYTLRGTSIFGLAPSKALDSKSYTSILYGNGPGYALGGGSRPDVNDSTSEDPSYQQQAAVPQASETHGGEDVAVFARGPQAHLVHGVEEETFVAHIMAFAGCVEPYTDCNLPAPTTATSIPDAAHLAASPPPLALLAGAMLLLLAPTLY
Chain of turkey P2Y1 receptor (P49652 whole entry): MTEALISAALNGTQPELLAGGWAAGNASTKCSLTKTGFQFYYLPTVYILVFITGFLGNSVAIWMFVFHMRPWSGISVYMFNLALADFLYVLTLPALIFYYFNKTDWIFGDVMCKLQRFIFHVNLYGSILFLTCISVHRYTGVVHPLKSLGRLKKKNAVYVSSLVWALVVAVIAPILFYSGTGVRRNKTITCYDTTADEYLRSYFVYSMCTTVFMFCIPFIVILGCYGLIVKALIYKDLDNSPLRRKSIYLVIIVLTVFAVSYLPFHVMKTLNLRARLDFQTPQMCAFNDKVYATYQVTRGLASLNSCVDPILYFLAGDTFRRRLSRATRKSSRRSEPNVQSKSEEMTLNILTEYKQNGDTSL

Molecule: Nc1ncnc2c1ncn2[C@@H]1O[C@H](COP(=O)(O)OP(=O)(O)OP(=O)(O)OP(=O)(O)OP(=O)(O)OC[C@H]2O[C@@H](n3cnc4c(N)ncnc43)[C@H](O)[C@@H]2O)[C@@H](O)[C@H]1O [Ap5A, diadenosine pentaphosphate]
- effect on IOP (increase or reduction) (rabbit IOP [1]): increase IOP

Molecule: CSc1nc(N)c2ncn([C@@H]3O[C@H](COP(=O)(O)OP(=O)(O)CP(=O)(O)O)[C@@H](O)[C@H]3O)c2n1 [analogue 1, 2-MeS-β,γ-CH2-ATP]
- fraction ionized at physiological pH [2]: 9%
- duration of the reduction in IOP (mean-time effect) (rabbit IOP [3]; 100 μM, 10 μL): 3.5 h
- t1/2 in human blood serum [4]: 12.1 h
- pEC50 (P2Y1R): 7.10

Molecule: α-B,β,γ-CH2-ATP [analogue 2]
- t1/2 of hydrolysis at pH 1.4 [5]: 19 h

Molecule: CSc1nc(N)c2ncn([C@@H]3O[C@H](COP(=O)(O)OP(=O)(O)O)[C@@H](O)[C@H]3O)c2n1 [analogue 7, 2-MeS-ADP]
- degradation by alkaline phosphatase after 3 h [6]: 87%
- half-life at 0.248 mM ([7]; human, human blood serum diluted with RPMI-1640 medium): 23.5 h

Molecule: CC(C)OC(=O)CCC/C=C\C[C@@H]1[C@@H](CC[C@@H](O)CCc2ccccc2)[C@H](O)C[C@@H]1O [latanoprost]
- duration of the reduction in IOP (mean-time effect) (rabbit IOP [3]; commercial drug, 0.005%, 40 μL): 5.5 h

Molecule: BP(=O)(OCC1OC(n2cnc3c(N)nc(SC)nc32)C(O)C1O)OP(=O)(O)C(Cl)(Cl)P(=O)(O)O (stereo not drawn) [analogue 12, α-borano-β,γ-CCl2-2-MeS-ATP]
- resistance to hydrolysis by alkaline phosphatase [6]: completely resistant

Molecule: Nc1ncnc2c1ncn2[C@@H]1O[C@H](COP(=O)(O)OP(=O)(O)OP(=O)(O)OC[C@@H]2O[C@H](n3cnc4c(N)ncnc43)[C@@H](O)[C@H]2O)[C@@H](O)[C@H]1O [Ap3A, diadenosine triphosphate]
- effect on IOP (increase or reduction) (rabbit IOP [1]): increase IOP

Molecule: Nc1ncnc2c1ncn2[C@@H]1O[C@H](COP(=O)(O)OP(=O)(O)O)[C@@H](O)[C@H]1O [ADP]
- degradation by alkaline phosphatase after 3 h [6]: completely degraded
- half-life in human blood serum [7, 9]: 1.4 h

Molecule: CSc1nc(N)c2ncn([C@@H]3O[C@H](COP(=O)(O)OP(=O)(O)C(Cl)(Cl)P(=O)(O)O)[C@@H](O)[C@H]3O)c2n1 [analogue 9, β,γ-CCl2-2-MeS-ATP]
- t1/2 of hydrolysis at pH 1.4 [8]: 65 h
- duration of the reduction in IOP (mean-time effect) (rabbit IOP [3]; 100 μM, 10 μL): 4.5 h
- degradation in human blood serum over 24 h [7, 9]: 15%

Molecule: BP(=O)(OC[C@H]1O[C@@H](n2cnc3c(N)nc(SC)nc32)[C@H](O)[C@@H]1O)OP(=O)(O)CP(=O)(O)O (stereo partly drawn) [analogue 3, 2-MeS-α-B,β,γ-CH2-ATP]
- t1/2 of hydrolysis at pH 1.4 [5]: 14.5 h

Molecule: BP(=O)(OC[C@H]1O[C@@H](n2cnc3c(N)nc(SC)nc32)[C@H](O)[C@@H]1O)OP(=O)(O)C(F)(F)P(=O)(O)O (stereo partly drawn) [analogue 10B, 2-MeS-adenosine-5′-O-(α-boranotriphosphate)-β,γ-CF2]
- t1/2 of hydrolysis at pH 1.4 [8]: ~8 h
- fold reduction in P2Y1R activity vs analogue 8 (turkey P2Y1 receptor): 3 fold

Molecule: BP(=O)(OCC1OC(n2cnc3c(N)nc(SC)nc32)C(O)C1O)OP(=O)(O)C(F)(F)P(=O)(O)O (stereo not drawn) [analogue 10, α-borano-β,γ-CF2-2-MeS-ATP]
- resistance to hydrolysis by alkaline phosphatase [6]: completely resistant

Molecule: Nc1ncnc2c1ncn2[C@@H]1O[C@H](COP(=O)(O)OP(=O)(O)OP(=O)(O)OP(=O)(O)OC[C@H]2O[C@@H](n3cnc4c(N)ncnc43)[C@H](O)[C@@H]2O)[C@@H](O)[C@H]1O [Ap4A, diadenosine tetraphosphate]
- effect on IOP (increase or reduction) (rabbit IOP [1]): reduced

Molecule: CSc1nc(N)c2ncn([C@@H]3O[C@H](COP(=O)(O)C(F)(F)P(=O)(O)O)[C@@H](O)[C@H]3O)c2n1 [analogue 13, 2-MeS-adenosine-5′-O-diphosphate-α,β-difluoromethylene]
- starting material remaining at pH 1.4 ([8]; pH 1.4, after 30 days): 61%

Molecule: BP(=O)(OC[C@H]1O[C@@H](n2cnc3c(N)nc(SC)nc32)[C@H](O)[C@@H]1O)OP(=O)(O)CP(=O)(O)O (stereo partly drawn) [analogue 3B]
- pEC50 (P2Y1R): 4.76

Molecule: Nc1ncnc2c1ncn2[C@@H]1O[C@H](COP(=O)(O)OP(=O)(O)OP(=O)(O)OP(=O)(O)O)[C@@H](O)[C@H]1O [Ap4, adenosine tetraphosphate]
- effect on IOP (increase or reduction) (rabbit IOP [1]): reduced

Molecule: 2-MeS-α-borano-ATP (A-isomer) [analogue 4A]
- pEC50 (P2Y1R): 8.59

Molecule: CSc1nc(N)c2ncn([C@@H]3O[C@H](COP(=O)(O)C(Cl)(Cl)P(=O)(O)O)[C@@H](O)[C@H]3O)c2n1 [analogue 14, 2-MeS-Rα,β-dichloromethylene-ADP]
- hydrolysis of the starting material at pH 1.4 ([8]; pH 1.4, after 6 days): 15%
- degradation in human blood serum over 24 h [7, 9]: completely resistant
